Laboratory results reported in ChEMBL document CHEMBL5696442, “Discovery of type II inhibitors of TGFβ-activated kinase 1 (TAK1) and mitogen-activated protein kinase kinase kinase kinase 2 (MAP4K2)” (J Med Chem, 2015).

Columns and labels:
[1] = Cmax in Swiss albino mouse at 10 mg/kg, po measured upto 24 hrs by LC/MS/MS analysis; assay type: ADME, organism-based; settings: in vivo
[2] = molecular target: Proto-oncogene tyrosine-protein kinase Src (Homo sapiens, UniProt P12931); test: Inhibition of SRC Lys1 labeling site in human A-375 cells at 5 uM by KiNativ Profiling analysis relative to control; assay type: cell-based
Proto-oncogene tyrosine-protein kinase Src, sequence (P12931 2-536 limits assumed): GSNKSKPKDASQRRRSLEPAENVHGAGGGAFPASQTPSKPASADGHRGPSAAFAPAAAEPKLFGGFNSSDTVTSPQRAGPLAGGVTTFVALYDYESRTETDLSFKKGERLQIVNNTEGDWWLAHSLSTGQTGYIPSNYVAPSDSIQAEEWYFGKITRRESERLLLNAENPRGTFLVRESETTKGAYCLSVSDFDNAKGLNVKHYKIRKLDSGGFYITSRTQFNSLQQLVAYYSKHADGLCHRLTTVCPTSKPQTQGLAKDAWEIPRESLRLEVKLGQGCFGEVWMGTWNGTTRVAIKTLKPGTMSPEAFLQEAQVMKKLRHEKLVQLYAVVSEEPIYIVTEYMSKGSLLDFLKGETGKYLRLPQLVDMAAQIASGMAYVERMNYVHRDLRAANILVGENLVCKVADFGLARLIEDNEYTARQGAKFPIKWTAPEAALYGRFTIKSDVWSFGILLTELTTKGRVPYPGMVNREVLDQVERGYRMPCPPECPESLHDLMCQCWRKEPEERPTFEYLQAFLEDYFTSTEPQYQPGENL

[3] = molecular target: Tyrosine-protein kinase Yes (Homo sapiens) (UniProt P07947); test: Inhibition of YES ACT labeling site in human A-375 cells at 5 uM by KiNativ Profiling analysis relative to control; assay type: cell-based
Tyrosine-protein kinase Yes (Homo sapiens), sequence (P07947 2-543 limits assumed): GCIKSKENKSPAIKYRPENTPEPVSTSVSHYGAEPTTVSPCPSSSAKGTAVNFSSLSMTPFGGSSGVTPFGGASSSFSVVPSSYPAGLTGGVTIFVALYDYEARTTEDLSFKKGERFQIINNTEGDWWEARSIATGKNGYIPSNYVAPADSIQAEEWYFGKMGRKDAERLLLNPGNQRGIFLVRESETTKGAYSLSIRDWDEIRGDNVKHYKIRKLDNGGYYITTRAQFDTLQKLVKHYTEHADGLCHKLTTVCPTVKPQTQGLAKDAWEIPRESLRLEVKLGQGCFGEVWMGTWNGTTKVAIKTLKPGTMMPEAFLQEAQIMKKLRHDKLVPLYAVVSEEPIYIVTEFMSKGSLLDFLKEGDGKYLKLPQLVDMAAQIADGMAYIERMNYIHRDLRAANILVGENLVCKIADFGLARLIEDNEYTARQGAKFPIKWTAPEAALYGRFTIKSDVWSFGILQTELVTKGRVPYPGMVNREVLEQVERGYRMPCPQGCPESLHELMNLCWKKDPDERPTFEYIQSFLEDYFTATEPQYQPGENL

[4] = molecular target: Tyrosine-protein kinase ABL2 (Homo sapiens, UniProt P42684); test: Inhibition of ARG (unknown origin) ACT labeling site by KiNativ Profiling analysis
Tyrosine-protein kinase ABL2, sequence (P42684 whole entry): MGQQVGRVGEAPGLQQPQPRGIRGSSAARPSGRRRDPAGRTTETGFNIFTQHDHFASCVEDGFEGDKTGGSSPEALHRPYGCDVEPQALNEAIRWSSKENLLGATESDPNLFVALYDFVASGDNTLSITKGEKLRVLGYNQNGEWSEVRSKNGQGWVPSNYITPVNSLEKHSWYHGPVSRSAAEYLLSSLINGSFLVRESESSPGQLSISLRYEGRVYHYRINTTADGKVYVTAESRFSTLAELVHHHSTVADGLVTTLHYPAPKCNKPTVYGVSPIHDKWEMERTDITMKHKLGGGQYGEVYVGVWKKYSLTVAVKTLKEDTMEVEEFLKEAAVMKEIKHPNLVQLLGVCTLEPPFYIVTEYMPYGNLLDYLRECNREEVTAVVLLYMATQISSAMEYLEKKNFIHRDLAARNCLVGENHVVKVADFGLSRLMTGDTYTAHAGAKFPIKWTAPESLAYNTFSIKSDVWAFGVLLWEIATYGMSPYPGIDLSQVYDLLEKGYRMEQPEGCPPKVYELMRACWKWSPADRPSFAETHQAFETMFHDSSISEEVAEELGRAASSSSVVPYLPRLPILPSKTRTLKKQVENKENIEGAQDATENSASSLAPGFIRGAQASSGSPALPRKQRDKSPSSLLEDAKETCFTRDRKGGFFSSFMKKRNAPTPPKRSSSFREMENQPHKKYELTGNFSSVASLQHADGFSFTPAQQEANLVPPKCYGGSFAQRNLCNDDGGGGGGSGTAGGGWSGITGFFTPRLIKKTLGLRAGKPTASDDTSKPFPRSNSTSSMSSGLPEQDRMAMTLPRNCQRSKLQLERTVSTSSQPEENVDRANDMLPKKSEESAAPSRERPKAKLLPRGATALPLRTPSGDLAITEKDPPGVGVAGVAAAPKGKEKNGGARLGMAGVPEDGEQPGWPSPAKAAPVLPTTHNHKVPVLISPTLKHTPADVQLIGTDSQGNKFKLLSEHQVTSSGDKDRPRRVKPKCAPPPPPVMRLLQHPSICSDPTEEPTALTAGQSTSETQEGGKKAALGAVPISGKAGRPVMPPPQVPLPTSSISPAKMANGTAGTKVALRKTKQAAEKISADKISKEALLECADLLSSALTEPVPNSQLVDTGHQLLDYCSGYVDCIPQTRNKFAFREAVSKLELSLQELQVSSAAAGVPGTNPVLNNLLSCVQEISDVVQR

[5] = molecular target: T1, Mitogen-activated protein kinase kinase kinase 3 (Homo sapiens) (UniProt Q99759); test: Inhibition of MAP3K3 Lys1 labeling site in human A-375 cells at 5 uM by KiNativ Profiling analysis relative to control; assay type: cell-based
T1 sequence (whole entry): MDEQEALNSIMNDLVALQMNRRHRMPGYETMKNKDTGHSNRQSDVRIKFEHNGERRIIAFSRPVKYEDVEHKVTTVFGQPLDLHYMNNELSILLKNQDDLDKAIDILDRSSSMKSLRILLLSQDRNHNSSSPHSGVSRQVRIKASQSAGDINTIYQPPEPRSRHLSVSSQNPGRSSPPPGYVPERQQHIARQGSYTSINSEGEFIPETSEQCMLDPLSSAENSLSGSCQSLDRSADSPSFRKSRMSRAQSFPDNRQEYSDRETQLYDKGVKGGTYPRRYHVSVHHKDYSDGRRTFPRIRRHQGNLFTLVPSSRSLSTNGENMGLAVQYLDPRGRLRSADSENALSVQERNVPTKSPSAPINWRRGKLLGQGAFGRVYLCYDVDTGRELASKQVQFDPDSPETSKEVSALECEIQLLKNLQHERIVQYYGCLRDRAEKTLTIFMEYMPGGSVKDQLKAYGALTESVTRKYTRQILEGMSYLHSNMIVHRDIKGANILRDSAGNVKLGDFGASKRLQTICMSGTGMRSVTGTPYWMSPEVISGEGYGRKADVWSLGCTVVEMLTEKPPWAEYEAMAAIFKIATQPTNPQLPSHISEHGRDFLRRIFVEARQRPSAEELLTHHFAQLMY

[6] = molecular target: Dual specificity mitogen-activated protein kinase kinase 2 (Homo sapiens) (UniProt P36507); test: Inhibition of MAP2K2 Lys2 labeling site in human A-375 cells at 0.5 uM by KiNativ Profiling analysis relative to control; assay type: cell-based
Dual specificity mitogen-activated protein kinase kinase 2 (Homo sapiens), sequence (P36507 whole entry): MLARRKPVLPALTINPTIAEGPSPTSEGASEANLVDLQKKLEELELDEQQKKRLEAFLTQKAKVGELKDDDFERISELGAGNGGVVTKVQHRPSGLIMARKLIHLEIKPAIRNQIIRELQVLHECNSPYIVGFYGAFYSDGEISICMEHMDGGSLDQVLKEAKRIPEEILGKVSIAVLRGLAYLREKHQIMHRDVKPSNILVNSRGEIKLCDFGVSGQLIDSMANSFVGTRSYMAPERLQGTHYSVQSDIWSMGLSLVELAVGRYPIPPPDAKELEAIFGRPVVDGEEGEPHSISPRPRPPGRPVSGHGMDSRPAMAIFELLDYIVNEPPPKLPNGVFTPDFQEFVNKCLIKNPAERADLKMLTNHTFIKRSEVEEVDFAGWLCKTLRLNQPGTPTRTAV

[7] = molecular target: T2, Serine/threonine-protein kinase greatwall (Homo sapiens) (UniProt Q96GX5); test: Inhibition of MASTL ATP Loop labeling site in human A-375 cells at 0.5 uM by KiNativ Profiling analysis relative to control; assay type: cell-based
T2 sequence (whole entry): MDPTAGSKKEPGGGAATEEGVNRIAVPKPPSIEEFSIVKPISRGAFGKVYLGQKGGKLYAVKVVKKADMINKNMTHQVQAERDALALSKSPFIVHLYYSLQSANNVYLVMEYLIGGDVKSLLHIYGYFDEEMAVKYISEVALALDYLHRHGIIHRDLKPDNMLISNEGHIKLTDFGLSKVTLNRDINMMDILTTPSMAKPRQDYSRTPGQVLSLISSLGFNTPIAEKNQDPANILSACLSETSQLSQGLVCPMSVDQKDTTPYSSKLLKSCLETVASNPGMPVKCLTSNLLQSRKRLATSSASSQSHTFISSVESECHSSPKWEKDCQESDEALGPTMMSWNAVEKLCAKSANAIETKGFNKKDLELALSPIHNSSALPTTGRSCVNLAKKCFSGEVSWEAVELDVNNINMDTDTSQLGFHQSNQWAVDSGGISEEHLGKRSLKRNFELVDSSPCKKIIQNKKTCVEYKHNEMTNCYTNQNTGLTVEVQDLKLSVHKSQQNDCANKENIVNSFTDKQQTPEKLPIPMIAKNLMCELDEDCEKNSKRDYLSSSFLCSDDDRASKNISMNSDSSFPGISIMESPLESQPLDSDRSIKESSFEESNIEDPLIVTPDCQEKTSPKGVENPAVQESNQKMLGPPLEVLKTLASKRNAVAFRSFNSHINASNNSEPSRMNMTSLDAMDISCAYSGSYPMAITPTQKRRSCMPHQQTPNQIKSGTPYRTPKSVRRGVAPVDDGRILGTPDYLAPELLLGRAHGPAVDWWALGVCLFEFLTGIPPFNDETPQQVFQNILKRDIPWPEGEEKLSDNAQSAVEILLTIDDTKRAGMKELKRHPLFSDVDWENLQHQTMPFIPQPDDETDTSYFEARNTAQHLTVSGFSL

[8] = molecular target: Serine/threonine-protein kinase SIK3 (Homo sapiens) (UniProt Q9Y2K2); test: Inhibition of QSK Lys2 labeling site in human A-375 cells at 0.5 uM by KiNativ Profiling analysis relative to control; assay type: cell-based
Serine/threonine-protein kinase SIK3 (Homo sapiens), sequence (Q9Y2K2 whole entry, looked up, the tested form may be a part): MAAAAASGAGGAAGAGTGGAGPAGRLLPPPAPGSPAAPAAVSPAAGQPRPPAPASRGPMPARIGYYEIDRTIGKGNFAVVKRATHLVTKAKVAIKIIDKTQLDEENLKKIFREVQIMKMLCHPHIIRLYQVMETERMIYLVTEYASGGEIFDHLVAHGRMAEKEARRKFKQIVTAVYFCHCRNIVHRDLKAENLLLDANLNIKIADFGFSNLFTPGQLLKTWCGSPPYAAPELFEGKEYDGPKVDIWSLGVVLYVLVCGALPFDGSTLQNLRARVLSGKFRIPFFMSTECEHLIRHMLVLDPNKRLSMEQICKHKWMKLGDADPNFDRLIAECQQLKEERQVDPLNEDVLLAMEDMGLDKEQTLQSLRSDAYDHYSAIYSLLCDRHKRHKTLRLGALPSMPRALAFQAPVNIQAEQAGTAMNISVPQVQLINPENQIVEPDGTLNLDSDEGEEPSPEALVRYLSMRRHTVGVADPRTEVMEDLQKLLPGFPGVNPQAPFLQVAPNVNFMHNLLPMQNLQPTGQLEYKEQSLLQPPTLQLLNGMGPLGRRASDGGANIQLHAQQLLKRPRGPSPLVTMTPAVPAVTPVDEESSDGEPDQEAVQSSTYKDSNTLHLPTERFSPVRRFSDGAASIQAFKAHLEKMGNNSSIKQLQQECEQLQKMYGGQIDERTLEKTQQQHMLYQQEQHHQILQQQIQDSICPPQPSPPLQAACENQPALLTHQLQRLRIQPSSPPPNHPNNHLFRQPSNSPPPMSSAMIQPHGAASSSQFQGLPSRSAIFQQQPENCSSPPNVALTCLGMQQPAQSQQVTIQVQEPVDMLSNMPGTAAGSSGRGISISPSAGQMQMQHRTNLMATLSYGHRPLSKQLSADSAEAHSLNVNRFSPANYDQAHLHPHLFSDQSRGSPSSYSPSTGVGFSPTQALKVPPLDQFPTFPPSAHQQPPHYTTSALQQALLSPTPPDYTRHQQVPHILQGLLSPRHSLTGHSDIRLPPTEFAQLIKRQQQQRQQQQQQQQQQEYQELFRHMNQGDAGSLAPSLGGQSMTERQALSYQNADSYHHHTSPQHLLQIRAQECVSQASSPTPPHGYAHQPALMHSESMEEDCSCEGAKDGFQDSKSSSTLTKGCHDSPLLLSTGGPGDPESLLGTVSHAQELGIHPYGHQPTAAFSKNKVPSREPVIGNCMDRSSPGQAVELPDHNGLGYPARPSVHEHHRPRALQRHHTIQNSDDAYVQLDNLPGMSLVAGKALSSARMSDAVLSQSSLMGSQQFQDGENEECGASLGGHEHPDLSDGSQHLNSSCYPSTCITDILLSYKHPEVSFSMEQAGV

[9] = molecular target: Ribosomal protein S6 kinase alpha-3 (Homo sapiens) (UniProt P51812); test: Inhibition of RSK2 domain2 Lys2 labeling site in human A-375 cells at 0.5 uM by KiNativ Profiling analysis relative to control; assay type: cell-based
Ribosomal protein S6 kinase alpha-3 (Homo sapiens), sequence (P51812 whole entry, the tested form may be a part): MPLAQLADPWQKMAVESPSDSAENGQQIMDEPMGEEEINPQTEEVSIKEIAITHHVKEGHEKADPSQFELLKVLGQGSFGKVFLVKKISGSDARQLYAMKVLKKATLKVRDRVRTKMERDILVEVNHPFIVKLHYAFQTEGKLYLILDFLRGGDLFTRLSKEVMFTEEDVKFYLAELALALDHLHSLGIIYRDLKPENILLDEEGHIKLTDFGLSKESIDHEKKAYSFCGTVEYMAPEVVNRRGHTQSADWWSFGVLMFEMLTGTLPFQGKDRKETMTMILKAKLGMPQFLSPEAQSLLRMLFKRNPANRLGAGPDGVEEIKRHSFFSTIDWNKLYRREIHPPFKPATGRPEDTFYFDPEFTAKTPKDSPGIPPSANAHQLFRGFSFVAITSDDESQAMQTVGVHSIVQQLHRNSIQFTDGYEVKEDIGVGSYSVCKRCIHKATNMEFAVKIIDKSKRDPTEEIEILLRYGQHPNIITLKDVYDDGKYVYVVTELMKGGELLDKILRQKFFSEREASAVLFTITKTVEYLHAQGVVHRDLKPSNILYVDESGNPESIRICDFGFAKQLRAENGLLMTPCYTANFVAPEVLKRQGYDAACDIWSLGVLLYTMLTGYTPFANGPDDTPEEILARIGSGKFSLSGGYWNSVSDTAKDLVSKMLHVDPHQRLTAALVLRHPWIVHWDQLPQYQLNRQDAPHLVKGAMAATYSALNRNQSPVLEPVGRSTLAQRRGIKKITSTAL
How it was run: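 Live A375 melanoma cells treated with compound at 5 or 0.5 μM, then lysed. Lysate kinases were labeled with a lysine-reactive ATP or ADP-biotin probe. Inhibition was read as protection of labeling sites from the probe.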

[10] = molecular target: Aurora kinase B (Homo sapiens) (UniProt Q96GD4); test: Inhibition of AurB ATP Loop labeling site in human A-375 cells at 0.05 uM by KiNativ Profiling analysis relative to control; assay type: cell-based
Aurora kinase B (Homo sapiens), sequence (Q96GD4 whole entry): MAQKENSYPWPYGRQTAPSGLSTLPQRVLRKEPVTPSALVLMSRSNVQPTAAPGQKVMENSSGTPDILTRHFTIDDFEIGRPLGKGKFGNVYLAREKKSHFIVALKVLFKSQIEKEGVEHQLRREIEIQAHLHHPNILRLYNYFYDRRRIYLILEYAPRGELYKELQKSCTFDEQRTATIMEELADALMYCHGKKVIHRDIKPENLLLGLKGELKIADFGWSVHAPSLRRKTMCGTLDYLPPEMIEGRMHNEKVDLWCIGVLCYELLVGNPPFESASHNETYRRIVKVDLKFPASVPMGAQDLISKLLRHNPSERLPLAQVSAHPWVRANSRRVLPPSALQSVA

[11] = molecular target: Serine/threonine-protein kinase 26 (Homo sapiens) (UniProt Q9P289); test: Inhibition of MST4 ACT labeling site in human A-375 cells at 0.05 uM by KiNativ Profiling analysis relative to control; assay type: cell-based

SMILES | Cmax [1] | inhibition [2] | inhibition [3] | IC50 [4] | inhibition [5] | inhibition [6] | inhibition [7] | inhibition [8] | inhibition [9] | inhibition [10] | inhibition [11]
CCN1CCN(Cc2ccc(NC(=O)c3ccc(C)c(Oc4ccnc5[nH]ccc45)c3)cc2C(F)(F)F)CC1 | 316 ng/mL | > 92% | 89.6% | 0.0752 µM | 77.1% | -3.9% | 11.4% | 39.8% | -0.1% | 32.5% | 22.4%
CCN1CCN(Cc2ccc(NC(=O)c3ccc(C)c(/C=C/c4cnc5[nH]ccc5c4OC)c3)cc2C(F)(F)F)CC1 | 163 ng/mL | > 92% | > 99% | 0.0515 µM | 80.4% | 1.8% | 0.2% | 40.3% | 6.2% | 14.1% | 13.5%
